# Assay results as given in ChEMBL document CHEMBL1156332, “Polysubstituted pyrazoles, part 6. Synthesis of some 1-(4-chlorophenyl)-4-hydroxy-1H-pyrazol-3-carbonyl derivatives linked to nitrogenous heterocyclic ring systems as potential antitumor agents” (2010).
# What was measured:
# Format in all cases: functional
# [1] = tested on: SK-MEL-5; experiment: Growth inhibition of human SK-MEL-5 cells after 48 hrs by sulforhodamine B assay; conditions: SK-MEL-5, 48 h
# In short: (§1)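 Adherent lines plated and held 24 h at 37 °C, 5% CO2, 100% humidity; time-zero plates TCA-fixed at drug addition. Drugs from DMSO stocks were made into five concentrations by 10-fold or half-log serial dilution and applied for 48 h continuous exposure. Cells were fixed with cold TCA (10% final) for 60 min at 4 °C, then stained with 0.4% SRB in 1% acetic acid for 10 min. Dye was solubilized in 10 mM Tris base and read at 515 nm. GI50 was taken from log concentration–growth curves.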
# [2] = Cytotoxicity against human prostate cancer cells after 48 hrs by sulforhodamine B assay; conditions: Cancer cell lines
# In short: (§2)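 NCI five-dose screen: about 60 human tumour lines grouped into nine subpanels were plated and incubated 24 h before dosing. Compounds went in as DMSO stock and were diluted in medium to five final concentrations (0.01–100 µM). Exposure was 48 h continuous at 37 °C, 5% CO₂, followed by TCA fixation and SRB staining read at 515 nm. Per-line GI₅₀, TGI and LC₅₀ came from log concentration–% growth curves, averaged per subpanel as MG-MID.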
# [3] = tested on: ACHN; experiment: Growth inhibition of human ACHN cells after 48 hrs by sulforhodamine B assay
# In short: (§3)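 NCI 60-line panel, five concentrations (0.01–100 µM) from DMSO stock diluted in medium with gentamicin. Cells were plated 24 h before dosing, with time-zero plates fixed at drug addition, then exposed 48 h at 37 °C, 5% CO₂. Adherent cells were fixed with cold TCA (10% final) and suspension cells with 16% TCA. Staining used 0.4% SRB, solubilised in 10 mM Tris and read at 515 nm. GI₅₀ was taken from log concentration–% growth curves.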
# [4] = tested on: SF-539; experiment: Growth inhibition of human SF539 cells after 48 hrs by sulforhodamine B assay; conditions: SF-539, 48 h; in short: as §1
# [5] = Cytotoxicity against human ovarian cancer cells after 48 hrs by sulforhodamine B assay; conditions: Cancer cell lines; in short: as §2
# [6] = Cytotoxicity against human colon cancer cells after 48 hrs by sulforhodamine B assay; conditions: Cancer cell lines; in short: as §2
# [7] = tested on: NCI-H226; experiment: Growth inhibition of human NCI-H226 cells after 48 hrs by sulforhodamine B assay; conditions: NCI-H226, 48 h; in short: as §3
# [8] = tested on: DU-145; experiment: Growth inhibition of human DU145 cells after 48 hrs by sulforhodamine B assay; conditions: DU-145, 48 h; in short: as §3
# [9] = Cytotoxicity against human renal cancer cells after 48 hrs by sulforhodamine B assay; conditions: Cancer cell lines; in short: as §2
# [10] = tested on: CAKI-1; experiment: Growth inhibition of human Caki1 cells after 48 hrs by sulforhodamine B assay; conditions: CAKI-1, 48 h; in short: as §3
# [11] = Cytotoxicity against human CNS cancer cells after 48 hrs by sulforhodamine B assay; conditions: Cancer cell lines; in short: as §2
# [12] = tested on: COLO 205; experiment: Growth inhibition of human COLO205 cells after 48 hrs by sulforhodamine B assay; conditions: COLO 205, 48 h; in short: as §3
# [13] = Cytotoxicity against human leukemia cells after 48 hrs by sulforhodamine B assay; conditions: Leukemia cell; in short: as §2
# [14] = tested on: NCI-H522; experiment: Growth inhibition of human NCI-H522 cells after 48 hrs by sulforhodamine B assay; conditions: NCI-H522, 48 h; in short: as §3
# [15] = tested on: KM12; experiment: Growth inhibition of human KM12 cells after 48 hrs by sulforhodamine B assay; conditions: KM12, 48 h; in short: as §3
# [16] = tested on: MDA-MB-435; experiment: Growth inhibition of human MDA-MB-435 cells after 48 hrs by sulforhodamine B assay; conditions: MDA-MB-435, 48 h; in short: as §3
# [17] = tested on: SW-620; experiment: Growth inhibition of human SW620 cells after 48 hrs by sulforhodamine B assay; conditions: SW-620, 48 h; in short: as §1
# [18] = tested on: SNB-19; experiment: Growth inhibition of human SNB19 cells after 48 hrs by sulforhodamine B assay; conditions: SNB-19, 48 h; in short: as §1
# [19] = tested on: RXF 393; experiment: Growth inhibition of human […] cells after 48 hrs by sulforhodamine B assay; conditions: RXF 393, 48 h; in short: as §3
# [20] = tested on: HCC 2998; experiment: Growth inhibition of human HCC2998 cells after 48 hrs by sulforhodamine B assay; conditions: HCC 2998, 48 h; in short: as §3
# [21] = tested on: CCRF-CEM; experiment: Growth inhibition of human CCRF-CEM cells after 48 hrs by sulforhodamine B assay; in short: as §3
# [22] = tested on: NCI-H460; experiment: Growth inhibition of human NCI-H460 cells after 48 hrs by sulforhodamine B assay; conditions: NCI-H460, 48 h; in short: as §3
# [23] = tested on: SF-295; experiment: Growth inhibition of human SF295 cells after 48 hrs by sulforhodamine B assay; conditions: SF-295, 48 h; in short: as §3
# [24] = tested on: MCF7; experiment: Growth inhibition of human MCF7 cells after 48 hrs by sulforhodamine B assay; conditions: MCF7, 48 h; in short: as §3
# [25] = tested on: NCI/ADR-RES; experiment: Growth inhibition of human NCI/ADR-RES cells after 48 hrs by sulforhodamine B assay; in short: as §3
# [26] = tested on: IGROV-1; experiment: Growth inhibition of human IGROV1 cells after 48 hrs by sulforhodamine B assay; conditions: IGROV-1, 48 h; in short: as §3
# [27] = tested on: SF-268; experiment: Growth inhibition of human SF268 cells after 48 hrs by sulforhodamine B assay; conditions: SF-268, 48 h; in short: as §3
# [28] = tested on: LOX IMVI; experiment: Growth inhibition of human LOXIMVI cells after 48 hrs by sulforhodamine B assay; in short: as §3
# [29] = tested on: BT-549; experiment: Growth inhibition of human BT549 cells after 48 hrs by sulforhodamine B assay; conditions: BT-549, 48 h; in short: as §3
# [30] = tested on: M14; experiment: Growth inhibition of human M14 cells after 48 hrs by sulforhodamine B assay; conditions: M14, 48 h; in short: as §3
# [31] = tested on: K562; experiment: Growth inhibition of human K562 cells after 48 hrs by sulforhodamine B assay; conditions: K562, 48 h; in short: as §3
# [32] = tested on: OVCAR-4; experiment: Growth inhibition of human OVCAR4 cells after 48 hrs by sulforhodamine B assay; conditions: OVCAR-4, 48 h; in short: as §3
# [33] = tested on: SK-OV-3; experiment: Growth inhibition of human SKOV3 cells after 48 hrs by sulforhodamine B assay; conditions: SK-OV-3, 48 h; in short: as §1
# [34] = tested on: SNB-75; experiment: Growth inhibition of human SNB75 cells after 48 hrs by sulforhodamine B assay; conditions: SNB-75, 48 h; in short: as §1
# [35] = tested on: T47D; experiment: Growth inhibition of human T47D cells after 48 hrs by sulforhodamine B assay; in short: as §1
# [36] = tested on: 786-0; experiment: Growth inhibition of human 786-0 cells after 48 hrs by sulforhodamine B assay; conditions: 786-0, 48 h; in short: as §3
# [37] = tested on: HT-29; experiment: Growth inhibition of human HT-29 cells after 48 hrs by sulforhodamine B assay; conditions: HT-29, 48 h; in short: as §3
# [38] = Cytotoxicity against human breast cancer cells after 48 hrs by sulforhodamine B assay; conditions: Cancer cell lines; in short: as §2
# [39] = Cytotoxicity against human lung cancer cells after 48 hrs by sulforhodamine B assay; conditions: Cancer cell lines; in short: as §2
# [40] = tested on: SK-MEL-28; experiment: Growth inhibition of human SK-MEL-28 cells after 48 hrs by sulforhodamine B assay; conditions: SK-MEL-28, 48 h; in short: as §1
# [41] = tested on: HOP-92; experiment: Growth inhibition of human HOP92 cells after 48 hrs by sulforhodamine B assay; conditions: HOP-92, 48 h; in short: as §3
smiles,measurement,setting,value
N#Cc1cnn(C(=O)c2nn(-c3ccc(Cl)cc3)cc2O)c1N,GI50,[1],0.48 µM
same,GI50,[2],0.45 µM
same,TGI,[2],13.4 µM
same,GI50,[3],0.32 µM
same,GI50,[4],0.32 µM
same,GI50,[5],0.5 µM
same,LC50 (50% lethal concentration),[5],88.5 µM
same,TGI,[5],19.6 µM
same,GI50,[6],0.61 µM
same,TGI,[6],12.6 µM
same,CC50,[6]; read-out: LC50 (the source's name),64.3 µM
same,GI50,[7],0.37 µM
same,GI50,[8],0.57 µM
same,GI50,[9],0.36 µM
same,LC50,[9],75 µM
same,TGI,[9],8.99 µM
same,GI50,[10],0.28 µM
same,GI50,[11],0.32 µM
same,LC50,[11],74.7 µM
same,TGI,[11],23.1 µM
same,GI50,[12],0.91 µM
same,GI50,[13],0.27 µM
same,LC50 (concentration killing 50% of cells),[13],44.3 µM
same,TGI,[13],3.23 µM
same,GI50,[14],0.21 µM
same,GI50,[15],0.38 µM
same,GI50,[16],0.29 µM
same,GI50,[17],0.52 µM
same,GI50,[18],0.45 µM
same,GI50,[19],0.51 µM
same,GI50,[20],0.65 µM
same,GI50,[21],0.28 µM
same,GI50,[22],0.19 µM
same,GI50,[23],0.16 µM
same,GI50,[24],0.36 µM
same,GI50,[25],0.37 µM
same,GI50,[26],0.36 µM
same,GI50,[27],0.46 µM
same,GI50,[28],0.44 µM
same,GI50,[29],0.29 µM
same,GI50,[30],0.48 µM
same,GI50,[31],0.25 µM
same,GI50,[32],0.46 µM
same,GI50,[33],0.52 µM
same,GI50,[34],0.25 µM
same,GI50,[35],0.3 µM
same,GI50,[36],0.66 µM
same,GI50,[37],1.19 µM
same,GI50,[38],0.43 µM
same,LC50,[38],64.3 µM
same,TGI,[38],14.4 µM
same,GI50,[39],0.32 µM
same,LC50 (concentration causing 50% net cell kill),[39],69.4 µM
same,TGI,[39],10.8 µM
same,GI50,[40],0.63 µM
same,GI50,[41],0.4 µM
CC1=NN(C(=O)c2nn(-c3ccc(Cl)cc3)cc2O)C(=O)C1,GI50,[1],1.7 µM
same,GI50,[2],5.22 µM
same,GI50,[3],0.88 µM
same,GI50,[4],1.7 µM
same,GI50,[5],1.74 µM
same,TGI,[5],83.8 µM
same,GI50,[6],3.09 µM
same,TGI,[6],95.4 µM
same,GI50,[7],1.4 µM
same,GI50,[8],5.22 µM
same,GI50,[9],1.67 µM
same,TGI,[9],77 µM
same,GI50,[10],1.06 µM
same,GI50,[11],1.09 µM
same,TGI,[11],79.6 µM
same,GI50,[12],4.81 µM
same,GI50,[13],1.03 µM
same,TGI,[13],52.9 µM
same,GI50,[14],2.84 µM
same,GI50,[15],2.27 µM
same,GI50,[16],1.2 µM
same,GI50,[17],3.41 µM
same,GI50,[18],3.16 µM
same,GI50,[19],15.4 µM
same,GI50,[20],3.67 µM
same,GI50,[21],0.42 µM
same,GI50,[22],0.37 µM
same,GI50,[23],0.23 µM
same,GI50,[24],3.61 µM
same,GI50,[25],1.89 µM
same,GI50,[26],0.51 µM
same,GI50,[27],0.49 µM
same,GI50,[28],1.55 µM
same,GI50,[29],0.65 µM
same,GI50,[30],1.78 µM
same,GI50,[31],0.65 µM
same,GI50,[32],2.4 µM
same,GI50,[33],1.53 µM
same,GI50,[34],0.53 µM
same,GI50,[35],2.66 µM
same,GI50,[36],6.45 µM
same,GI50,[37],6.16 µM
same,GI50,[38],2.02 µM
same,TGI,[38],90.1 µM
same,GI50,[39],1.82 µM
same,TGI,[39],78.2 µM
same,GI50,[40],3.06 µM
same,GI50,[41],3.67 µM
